GSTO1 counter = counter-screen for RBBP9 inhibitors: inhibitors of human GSTO1; recombinant GSTO1, activity-based probe fluorescence polarization; inhibition, % at 5.96 µM; 300,000 tested, 1.1% active;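 active = inhibition above the campaign mean inhibition plus 3 SD, cut at about 35% in these data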
Apaf1 inhib = human Apaf-1 inhibition. O14727. AID 489030. 330,000 tested, 0.71% active. reconstituted apoptosome caspase-3 activity, DEVD-Rh110 fluorescence. inhibition, % at 20 µM; active = inhibition of at least 40% at 20 µM
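Material: cell-free apoptosome with Apaf-1, procaspase-3 and caspase-9; Buffer or medium: Hepes pH 7.5 with detergent and BSA; Reagent: cytochrome c trigger plus (Z-DEVD)2-Rh110 caspase-3 substrate; Times: compound with Apaf-1, dATP, procaspase-3 30 min, then 50 min reaction, room temperature; Technique: Rh110 fluorescence intensity.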
PRMT1 inh = inhibitors of human PRMT1; Q99873; recombinant PRMT1, activity-based probe fluorescence polarization; inhibition, % at 2.79 µM; 370,000 tested, 1.3% active; AID 652257;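 active = inhibition above about 21% made by adding two undisclosed values, limit read from the data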
Target sequence (Q99873 whole entry, looked up): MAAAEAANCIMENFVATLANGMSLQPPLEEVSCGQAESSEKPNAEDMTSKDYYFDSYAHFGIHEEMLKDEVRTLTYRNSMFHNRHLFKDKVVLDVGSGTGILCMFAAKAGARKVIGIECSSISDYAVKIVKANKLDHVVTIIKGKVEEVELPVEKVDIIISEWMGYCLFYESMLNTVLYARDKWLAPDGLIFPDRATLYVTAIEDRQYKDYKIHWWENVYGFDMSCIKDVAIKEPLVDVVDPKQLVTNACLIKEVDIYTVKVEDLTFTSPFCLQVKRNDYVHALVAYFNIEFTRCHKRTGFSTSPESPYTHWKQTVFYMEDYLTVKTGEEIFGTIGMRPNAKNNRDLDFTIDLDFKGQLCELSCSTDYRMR
TDP2 inh = TDP2 (human) inhibition, absorbance primary screen; recombinant TDP2, T5PNP hydrolysis, p-nitrophenol absorbance 415 nm; inhibition, % at 12.8 µM; 370,000 tested, 0.34% active; AID 720702;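 active = inhibition above the mean of all tested compounds plus 3 SD, set per campaign, cut at about 25% in these data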
Target sequence (O95551 whole entry, looked up): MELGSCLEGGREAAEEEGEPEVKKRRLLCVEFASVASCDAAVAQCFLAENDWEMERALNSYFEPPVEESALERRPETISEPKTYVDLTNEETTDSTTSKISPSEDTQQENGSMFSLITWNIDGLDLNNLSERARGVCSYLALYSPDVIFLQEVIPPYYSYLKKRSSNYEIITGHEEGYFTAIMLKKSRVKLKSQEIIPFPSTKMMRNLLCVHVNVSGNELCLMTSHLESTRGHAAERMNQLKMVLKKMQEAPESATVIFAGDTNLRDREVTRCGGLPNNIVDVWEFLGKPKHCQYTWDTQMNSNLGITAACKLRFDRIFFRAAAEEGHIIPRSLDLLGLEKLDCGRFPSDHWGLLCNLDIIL
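System – recombinant human TDP2 · Amount – 120 nM TDP2 per well · Buffer or medium – Mg2+-containing Tris-HCl buffer, pH 7.5 · Reagent – T5PNP substrate, 5 mM · Dosing – 12.8 µM single point, 1% DMSO · Incubation – 2 h at 37 °C · Measured by – epi absorbance · Read-out basis – percent inhibition · Benchmarks – high control without enzyme, low control DMSO plus TDP2 · Repeats – singlicate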
PAD4 inh = blocks human protein arginine deiminase 4; recombinant PAD4, RCA probe fluorescence polarization; inhibition, % at 6.36 µM; 330,000 tested, 0.41% active;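 active = percent inhibition above a cutoff equal to the mean of all tested compounds plus 3 SD, cut at about 15% in these data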
PRMT1 inh conf = confirmation of human PRMT1 inhibitors; recombinant His-PRMT1, activity-based probe fluorescence polarization; 3,300 tested, 42% active; inhibition, % at 2.79 µM; shares compounds with PRMT1 inh; AID 687036;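 active = mean inhibition across replicates above the hit cutoff derived for the earlier primary screen, cut at about 22% in these data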
Each line names hits and unclear results; the compound was inactive in the other large screens (follow-up assays come after a bar, where shown). Hits are enriched below; roughly 2.6% of the tested compounds scored in any of these assays.

COCc1c(C(=O)Nc2nnc(C3CC3)s2)oc2ccccc12	none (no result: GSTO1 counter, Apaf1 inhib, PAD4 inh)
CC(=O)Nc1ccc(SCC(=O)Nc2ccccc2-c2ccccc2)cc1	none
COc1ccc(S(=O)(=O)Nc2cc(Sc3ncn[nH]3)c(O)c3ccccc23)cc1	PRMT1 inh 96, TDP2 inh 65 (no result: GSTO1 counter, Apaf1 inhib, PAD4 inh) | PRMT1 inh conf 87
COc1ccc(Cn2ccc3ccc(-c4ccc5ccn(Cc6ccccc6)c5c4)cc32)cc1	none (no result: GSTO1 counter, Apaf1 inhib, PAD4 inh)
CCCCNC(=O)Cn1cnc2c(cnn2-c2ccc(C)cc2)c1=O	none
CS(=O)(=O)c1ccc(Cl)c(NC(=O)CSc2nnc3n2CCCCC3)c1	none (no result: GSTO1 counter, Apaf1 inhib, PAD4 inh)
CCCCCCCC[n+]1cccc(C(=O)N(CC)CC)c1	none
COc1cc(CNc2ccc(N3CCOCC3)cc2)cc(Br)c1OC	none
COC(=O)Nc1ccc(SCC(=O)c2ccc(Cl)cc2)cc1	PRMT1 inh 69 | PRMT1 inh conf 55
CCOC(=O)c1ccc(CC(=O)c2ccc(O)c(O)c2O)o1	PRMT1 inh 43 (no result: GSTO1 counter, PAD4 inh) | PRMT1 inh conf inactive
CCOC(=O)CC[C@@]1(C(=O)OCC)C[C@@H](CC(=O)NCc2cccc3ccccc23)C(=O)N2CCCC=C21	none (no result: GSTO1 counter, Apaf1 inhib, PAD4 inh)
COC(=O)CCC(=O)Nc1ccc(Cl)c(Cl)c1	none
O=C(CSc1nccn(-c2ccc(Br)cc2)c1=O)Nc1ccccc1F	PRMT1 inh 46 | PRMT1 inh conf inactive
COc1ccc(C(=O)N/N=C(\C)c2ccc3c(c2)C2C=CCC2C(c2ccccc2)N3)cc1 (centres undefined)	none (no result: Apaf1 inhib, PRMT1 inh, TDP2 inh)
COC(=O)c1ccc(C(=O)OC)c(NC(=O)CSc2n[nH]c(N)n2)c1	none (no result: GSTO1 counter)
O=C(CN1C(=O)/C(=C/c2ccco2)SC1=S)Nc1ccc(C(=O)O)c(O)c1	PRMT1 inh 52 | PRMT1 inh conf 35
O=S(=O)(c1ccccc1S(=O)(=O)N1CCCCC1)N1CCCCC1	none (no result: PRMT1 inh, TDP2 inh)
OCCN(CCO)c1nc(N2CCCCC2)c2nc(N(CCO)CCO)nc(N3CCCCC3)c2n1	PRMT1 inh 57 (no result: GSTO1 counter) | PRMT1 inh conf 75
COc1ccc(CN2C=C3C(=O)C(C)(OC(=O)C4CCCC4)C(=O)C=C3C=C2c2ccsc2)cc1 (centres undefined)	none
O=C1N/C(=C/c2ccc(N3CCOCC3)o2)C(=O)N1c1cccc(Cl)c1	PRMT1 inh 30 | PRMT1 inh conf inactive
CCN1C(=O)[C@H]2[C@@H](c3ccc(-c4ccc(OC)cc4)cc3)N[C@@](C)(C(=O)OC)[C@H]2C1=O	none
FC(F)(F)c1ccc(Cl)c(CN2CCN(c3ncc(Cc4ccccc4)cn3)CC2)c1	none (no result: GSTO1 counter, Apaf1 inhib, PAD4 inh)
N[C@H](C(=O)N1CCC[C@@H]1C(=O)N1CCC2CCN(S(=O)(=O)c3ccccc3)CC21)c1ccccc1 (some centres undefined)	none (no result: GSTO1 counter, Apaf1 inhib, PAD4 inh)
Cc1cccc2cc3c(N)c(C(=O)N4CCOCC4)sc3nc12	PRMT1 inh 36 | PRMT1 inh conf inactive
COC(=O)c1cc(-c2cccc(OCc3ccccc3)c2)c(=O)n2c1CCC2	none (no result: GSTO1 counter, Apaf1 inhib, PAD4 inh)
O=C(O)CN1C(=O)/C(=C/c2ccc(N3CCCCC3)o2)SC1=S	PRMT1 inh 38 | PRMT1 inh conf 37
Cc1cc(Br)cn2c(Cc3ccccc3C(F)(F)F)c(-c3ccccc3)nc12	none (no result: GSTO1 counter, Apaf1 inhib, PAD4 inh)
O=C(O)CSC1CC(=O)N(c2ccc(Cl)c(Cl)c2)C1=O (centres undefined)	PRMT1 inh 48 | PRMT1 inh conf 36
C=CCOc1ccc(C2C(C(=O)c3cccs3)=C(O)C(=O)N2c2nnc(C)s2)cc1 (centres undefined)	PRMT1 inh 41 | PRMT1 inh conf 25
O=C(C1=C(O)C(=O)N(c2nc3ccc(Cl)cc3s2)C1c1ccco1)c1ccco1 (centres undefined)	PRMT1 inh 36 (no result: GSTO1 counter) | PRMT1 inh conf inactive
CCCCOc1[nH]c2nc(-c3ccco3)n(Cc3ccco3)c(=N)c2c1C#N	PRMT1 inh 35 | PRMT1 inh conf 32
O=C(NCCc1ccccc1)OCc1cn(-c2ccccc2Cl)nn1	none (no result: GSTO1 counter, Apaf1 inhib, PAD4 inh)
CCN(CC)C(=O)CSc1nc2c(sc(=S)n2-c2ccccc2)c(=O)n1Cc1ccco1	PRMT1 inh 25 | PRMT1 inh conf inactive
COc1ccc(N=Nc2nc3ccc(Br)cc3n2C)cc1	PRMT1 inh 133 (no result: Apaf1 inhib) | PRMT1 inh conf inactive
O=C(CN1C(=O)/C(=C/c2ccco2)SC1=S)Nc1ccc(O)c(C(=O)O)c1	PRMT1 inh 50 | PRMT1 inh conf 31
Cc1ccc(/C=C/C(=O)Nc2ccc([N+](=O)[O-])cc2)o1	PRMT1 inh 42 | PRMT1 inh conf inactive
CCN(C(=O)COC(=O)c1n[nH]c2ccccc12)c1ccccc1	none (no result: GSTO1 counter)
C[C@H]1[C@@H](N(C)Cc2ccccc2)CC[C@@]23CCCN2C(=O)CCC[C@@H]13	none (no result: GSTO1 counter, Apaf1 inhib, PAD4 inh)
COCc1cccc(-c2csc(C(O)c3ccc(F)c(F)c3)n2)c1 (centres undefined)	PRMT1 inh 52 (no result: GSTO1 counter, Apaf1 inhib, PAD4 inh) | PRMT1 inh conf inactive
Cc1[nH]c2ccc(-c3n[nH]c(=S)n3-c3ccc(Br)cc3)cc2c1C	PRMT1 inh 26 | PRMT1 inh conf inactive
O=C(CCc1ccc(S(=O)(=O)N2CCOCC2)cc1)N/N=C/c1ccc(O)c(O)c1O	PRMT1 inh 33 | PRMT1 inh conf 50
Cc1ccc(-c2nn(-c3ccccc3)cc2CN(Cc2ccccc2)C(=O)c2ccco2)o1	PRMT1 inh 39 | PRMT1 inh conf inactive
CCC(=O)NC1CCN(C(=S)NC)CC1	none
O=C(/C=C/c1ccc([N+](=O)[O-])cc1)/C=C/c1ccco1	Apaf1 inhib 43, PRMT1 inh 40 | PRMT1 inh conf 60
Cc1ccc(/C=C2/NC(=O)N(Cc3ccccc3F)C2=O)o1	PRMT1 inh 83 | PRMT1 inh conf inactive
COc1ccc(C2C(C(=O)c3cccs3)=C(O)C(=O)N2c2nncs2)cc1 (centres undefined)	PRMT1 inh 75 | PRMT1 inh conf 99
O=C(NCc1cccc(OC(F)(F)F)c1)c1cccc2c1C(=O)c1ccc(-c3ccc(F)cc3OCc3ccccc3)cc1S2(=O)=O	none (no result: GSTO1 counter)
CC(=O)NC1C(=O)N=C(SCC(=O)Nc2cccc(Cl)c2)NC1=O (centres undefined)	PRMT1 inh 39 | PRMT1 inh conf inactive
COc1ccccc1NC(=O)CSc1ccc2nnc(CCNC(=O)c3ccccc3)n2n1	none
O=C1/C(=C/c2ccccc2O)SC(=S)N1Cc1cccnc1	PRMT1 inh 55 | PRMT1 inh conf 35
COC(=O)c1cc(-c2ccc(C)cc2)c(=O)n2c1CCC2	none (no result: GSTO1 counter, Apaf1 inhib, PAD4 inh)
O=C1N=C(N2C=CC(=C3C=CNC=C3)C=C2)/C(=C/N=NC(=O)c2ccccc2O)S1	PRMT1 inh 39 | PRMT1 inh conf 23
O=S(=O)(Nc1cccnc1Cl)c1ccc(F)cc1	none
Cc1ccc2c(c1)C(N1CCCC1=O)CC(c1ccco1)N2 (centres undefined)	PRMT1 inh 25 | PRMT1 inh conf inactive

Screening data as filed in PubChem.
